Test results taken from ChEMBL document CHEMBL4422626, “Optimization of novel benzofuro[3,2-b]pyridin-2(1H)-one derivatives as dual inhibitors of BTK and PI3Kδ” (Eur J Med Chem, 2019).
pIC50: −log10 of the molar value. Active and inactive are the calls of the source. No cut-off for these calls is given here.

Tests used:
Ramos [1] = assay: Induction of apoptosis in human Ramos cells assessed as necrotic cells at 5 uM after 48 hrs by Annexin-V-FITC/propidium iodide staining based flow cytometric analysis (reference value: 1.11%); format: functional
Ramos [2] = assay: Cell cycle arrest in human Ramos cells assessed as accumulation at apoptotic phase at 5 uM after 48 hrs by propidium iodide staining based flow cytometric analysis (reference value: 5.03%); format: functional
Ramos [3] = assay: Induction of apoptosis in human Ramos cells assessed as viable cells at 5 uM after 48 hrs by Annexin-V-FITC/propidium iodide staining based flow cytometric analysis (reference value: 96.83%); format: functional; details: read-out: Activity
Ramos [4] = assay: Cell cycle arrest in human Ramos cells assessed as accumulation at S phase at 5 uM after 48 hrs by propidium iodide staining based flow cytometric analysis (reference value: 71.08%); format: functional
Ramos [5] = assay: Cell cycle arrest in human Ramos cells assessed as accumulation at G2/M phase at 5 uM after 48 hrs by propidium iodide staining based flow cytometric analysis (reference value: 4.26%); format: functional
Ramos [6] = assay: Induction of apoptosis in human Ramos cells assessed as late apoptotic cells at 5 uM after 48 hrs by Annexin-V-FITC/propidium iodide staining based flow cytometric analysis (reference value: 0.98%); format: functional
Raji [7] = assay: Antiproliferative activity against human Raji cells at 5 uM up to 24 hrs by CCK8 assay; format: functional, cell-based
Procedure, shortened: (§1)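 Raji (Burkitt lymphoma) cells in RPMI1640 or IMDM with 10% FBS, 37 °C, 5% CO2; seeded 3000-5000 cells/well, preincubated 12-24 h, then exposed to compound. Cells collected at different times and viability read by CCK-8 (4 h incubation, OD 450 nm).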

Ramos [8] = assay: Induction of apoptosis in human Ramos cells assessed as early apoptotic cells at 5 uM after 48 hrs by Annexin-V-FITC/propidium iodide staining based flow cytometric analysis (reference value: 1.08%); format: functional
Ramos [9] = assay: Antiproliferative activity against human Ramos cells after 48 hrs by CCK8 assay; format: functional, cell-based
Procedure, shortened: (§2)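 Raji and Ramos cells grown in RPMI1640 or IMDM with 10% FBS, 37 °C, 5% CO2. Seeded at 3000-5000 cells/well and left 12-24 h before dosing. Several compound concentrations given for 48 h. CCK-8 then added for 4 h and OD read at 450 nm. IC50 is the concentration giving 50% cell death versus control, calculated from inhibition ratios.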

Raji [10] = assay: Antiproliferative activity against human Raji cells at 5 uM after 24 hrs by CCK8 assay; format: functional, cell-based; procedure, shortened: as §1
Ramos [11] = assay: Cell cycle arrest in human Ramos cells assessed as accumulation at G0/G1 phase at 5 uM after 48 hrs by propidium iodide staining based flow cytometric analysis (reference value: 24.65%); format: functional
[12] = target: T1, Tyrosine-protein kinase BTK (Homo sapiens, UniProt Q06187); details: at 200 nM
[13] = target: Phosphatidylinositol 4,5-bisphosphate 3-kinase catalytic subunit beta isoform (Homo sapiens, UniProt P42338); assay: Inhibition of PI3Kbeta (unknown origin) by ADP-gloassay
Procedure, shortened: (§3)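 PI3K isoform activity was measured with the PI3K-Glo Class I Profiling Kit, a luminescent ADP-Glo-type read-out, following the manufacturer's protocol. Compounds were tested over 1 nM–5 μM to give IC50 values.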

[14] = target: Serine/threonine-protein kinase mTOR (Homo sapiens, UniProt P42345); assay: Inhibition of mTOR (unknown origin) by ADP-gloassay
[15] = target: T2, Phosphatidylinositol 4,5-bisphosphate 3-kinase catalytic subunit delta isoform (Homo sapiens) (UniProt O00329); assay: Inhibition of PI3Kdelta in human Ramos cells assessed as reduction in mTOR phosphorylation at Ser2481 residues at 0.25 to 4 uM after 4 hrs by Western blot analysis; format: cell-based
T2 sequence (whole entry): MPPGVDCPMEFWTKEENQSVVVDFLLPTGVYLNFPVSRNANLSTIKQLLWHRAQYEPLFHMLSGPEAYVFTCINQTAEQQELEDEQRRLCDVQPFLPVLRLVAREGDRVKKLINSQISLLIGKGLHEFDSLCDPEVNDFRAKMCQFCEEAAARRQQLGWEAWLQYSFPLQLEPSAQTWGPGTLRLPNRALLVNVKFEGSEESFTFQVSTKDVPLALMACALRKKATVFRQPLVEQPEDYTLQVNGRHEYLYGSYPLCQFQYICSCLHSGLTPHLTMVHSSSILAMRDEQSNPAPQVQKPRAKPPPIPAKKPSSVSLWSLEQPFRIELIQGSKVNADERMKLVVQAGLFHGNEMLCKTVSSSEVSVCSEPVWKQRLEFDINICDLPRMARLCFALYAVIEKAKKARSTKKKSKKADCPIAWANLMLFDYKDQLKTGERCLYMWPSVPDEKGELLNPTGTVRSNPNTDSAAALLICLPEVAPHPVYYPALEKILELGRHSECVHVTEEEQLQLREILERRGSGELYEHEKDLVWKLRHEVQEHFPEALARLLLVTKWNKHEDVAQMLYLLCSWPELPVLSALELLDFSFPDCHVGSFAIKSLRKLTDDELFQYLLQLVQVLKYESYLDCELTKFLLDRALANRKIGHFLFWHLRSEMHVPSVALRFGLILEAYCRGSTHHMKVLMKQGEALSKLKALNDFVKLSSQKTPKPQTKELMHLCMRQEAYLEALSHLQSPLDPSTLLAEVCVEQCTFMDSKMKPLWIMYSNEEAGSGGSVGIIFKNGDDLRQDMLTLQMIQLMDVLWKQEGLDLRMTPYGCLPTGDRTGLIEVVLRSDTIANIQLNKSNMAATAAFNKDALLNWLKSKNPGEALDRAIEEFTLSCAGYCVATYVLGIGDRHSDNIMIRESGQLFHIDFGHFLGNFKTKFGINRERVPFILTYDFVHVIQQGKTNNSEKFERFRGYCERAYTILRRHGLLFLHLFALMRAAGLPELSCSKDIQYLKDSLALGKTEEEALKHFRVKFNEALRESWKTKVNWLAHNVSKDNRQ
Procedure, shortened: (§4)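 Cells were treated with compound for 4 h, then stimulated or not with anti-human IgM F(ab')2. They were lysed in Tris-Cl pH 6.8/4% SDS/glycerol/β-mercaptoethanol buffer on ice and protein was quantified by BCA. Equal protein was run on 12% SDS-PAGE and transferred to PVDF. Blots were probed with specific primary antibodies overnight at 4 °C and HRP secondaries 1 h at 37 °C, with ECL detection.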

Raji [16] = assay: Antiproliferative activity against human Raji cells after 48 hrs by CCK8 assay; format: functional, cell-based; procedure, shortened: as §2
[17] = target: Phosphatidylinositol 4,5-bisphosphate 3-kinase catalytic subunit gamma isoform (Homo sapiens, UniProt P48736); assay: Inhibition of PI3Kgamma (unknown origin) by ADP-gloassay; procedure, shortened: as §3
[18] = target: T1, Tyrosine-protein kinase BTK; assay: Inhibition of BTK (unknown origin) by ADP-gloassay
[19] = target: Phosphatidylinositol 4,5-bisphosphate 3-kinase catalytic subunit alpha isoform (Homo sapiens, UniProt P42336); assay: Inhibition of PI3Kalpha (unknown origin) by ADP-gloassay; procedure, shortened: as §3
[20] = target: T3, Phosphatidylinositol 4,5-bisphosphate 3-kinase catalytic subunit delta isoform (Homo sapiens, UniProt O00329); assay: Inhibition of PI3Kdelta (unknown origin) by ADP-gloassay
T3 sequence (O00329 whole entry): T2 sequence (whole entry)
Procedure, shortened: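 PI3K isoform activity was measured with the PI3K-Glo Class I Profiling Kit, a luminescent ADP-Glo-type read-out, following the manufacturer's protocol.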

[21] = target: T2, Phosphatidylinositol 4,5-bisphosphate 3-kinase catalytic subunit delta isoform (Homo sapiens); assay: Inhibition of PI3Kdelta (unknown origin) at 200 nM by ADP-gloassay relative to control
Procedure, shortened: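 PI3Kδ was tested with the PI3K-Glo Class I Profiling Kit and a luminescence read-out, following the manufacturer's protocol. Each compound was tested at a single concentration of 200 nM and expressed as percent inhibition versus control.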

[22] = target: T2, Phosphatidylinositol 4,5-bisphosphate 3-kinase catalytic subunit delta isoform (Homo sapiens); assay: Inhibition of PI3Kdelta in human Ramos cells assessed as reduction in Akt phosphorylation at Ser473 residues at 0.25 to 4 uM after 4 hrs by Western blot analysis; format: cell-based; procedure, shortened: as §4
[23] = target: T2, Phosphatidylinositol 4,5-bisphosphate 3-kinase catalytic subunit delta isoform (Homo sapiens); assay: Inhibition of PI3Kdelta in human Ramos cells assessed as reduction in Akt phosphorylation at Ser473 residues at 0.25 to 1 uM after 4 hrs by Western blot analysis; format: cell-based
Procedure, shortened: (§5)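 Ramos cells pretreated with compound for 4 h, then stimulated or not with anti-human IgM F(ab')2. Cells were washed in PBS and lysed on ice for 0.5 h in Tris-Cl pH 6.8/SDS/glycerol/β-mercaptoethanol/PMSF/NaF/DTT buffer, then heated. Protein was quantified by BCA, with equal amounts run on 12% SDS-PAGE and semi-dry blotted to PVDF. Primary antibodies overnight at 4 °C, HRP secondary 1 h at 37 °C, ECL detection on film.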

[24] = target: T2, Phosphatidylinositol 4,5-bisphosphate 3-kinase catalytic subunit delta isoform (Homo sapiens); assay: Inhibition of PI3Kdelta in human Ramos cells assessed as reduction in mTOR phosphorylation at Ser2481 residues at 0.25 to 1 uM after 4 hrs by Western blot analysis; format: cell-based; procedure, shortened: as §5

T1 sequence (Q06187 whole entry, canonical isoform): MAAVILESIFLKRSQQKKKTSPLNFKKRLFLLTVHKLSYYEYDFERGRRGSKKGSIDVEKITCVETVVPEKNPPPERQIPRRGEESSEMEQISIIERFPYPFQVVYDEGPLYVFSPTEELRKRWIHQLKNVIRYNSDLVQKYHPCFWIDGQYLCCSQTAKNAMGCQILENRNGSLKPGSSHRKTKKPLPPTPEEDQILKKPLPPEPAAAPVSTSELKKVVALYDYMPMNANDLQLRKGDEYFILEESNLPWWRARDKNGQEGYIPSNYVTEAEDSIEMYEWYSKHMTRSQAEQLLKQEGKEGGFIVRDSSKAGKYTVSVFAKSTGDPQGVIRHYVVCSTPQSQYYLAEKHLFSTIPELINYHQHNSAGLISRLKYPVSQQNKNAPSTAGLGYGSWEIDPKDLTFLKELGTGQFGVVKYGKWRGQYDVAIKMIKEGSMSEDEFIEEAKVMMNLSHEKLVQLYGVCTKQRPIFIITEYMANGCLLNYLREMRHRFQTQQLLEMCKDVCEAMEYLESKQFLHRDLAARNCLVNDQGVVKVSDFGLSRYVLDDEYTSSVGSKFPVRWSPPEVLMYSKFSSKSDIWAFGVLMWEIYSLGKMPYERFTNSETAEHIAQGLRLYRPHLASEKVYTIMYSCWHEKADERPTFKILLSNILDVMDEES
Phosphatidylinositol 4,5-bisphosphate 3-kinase catalytic subunit gamma isoform, sequence (P48736 whole entry, canonical isoform): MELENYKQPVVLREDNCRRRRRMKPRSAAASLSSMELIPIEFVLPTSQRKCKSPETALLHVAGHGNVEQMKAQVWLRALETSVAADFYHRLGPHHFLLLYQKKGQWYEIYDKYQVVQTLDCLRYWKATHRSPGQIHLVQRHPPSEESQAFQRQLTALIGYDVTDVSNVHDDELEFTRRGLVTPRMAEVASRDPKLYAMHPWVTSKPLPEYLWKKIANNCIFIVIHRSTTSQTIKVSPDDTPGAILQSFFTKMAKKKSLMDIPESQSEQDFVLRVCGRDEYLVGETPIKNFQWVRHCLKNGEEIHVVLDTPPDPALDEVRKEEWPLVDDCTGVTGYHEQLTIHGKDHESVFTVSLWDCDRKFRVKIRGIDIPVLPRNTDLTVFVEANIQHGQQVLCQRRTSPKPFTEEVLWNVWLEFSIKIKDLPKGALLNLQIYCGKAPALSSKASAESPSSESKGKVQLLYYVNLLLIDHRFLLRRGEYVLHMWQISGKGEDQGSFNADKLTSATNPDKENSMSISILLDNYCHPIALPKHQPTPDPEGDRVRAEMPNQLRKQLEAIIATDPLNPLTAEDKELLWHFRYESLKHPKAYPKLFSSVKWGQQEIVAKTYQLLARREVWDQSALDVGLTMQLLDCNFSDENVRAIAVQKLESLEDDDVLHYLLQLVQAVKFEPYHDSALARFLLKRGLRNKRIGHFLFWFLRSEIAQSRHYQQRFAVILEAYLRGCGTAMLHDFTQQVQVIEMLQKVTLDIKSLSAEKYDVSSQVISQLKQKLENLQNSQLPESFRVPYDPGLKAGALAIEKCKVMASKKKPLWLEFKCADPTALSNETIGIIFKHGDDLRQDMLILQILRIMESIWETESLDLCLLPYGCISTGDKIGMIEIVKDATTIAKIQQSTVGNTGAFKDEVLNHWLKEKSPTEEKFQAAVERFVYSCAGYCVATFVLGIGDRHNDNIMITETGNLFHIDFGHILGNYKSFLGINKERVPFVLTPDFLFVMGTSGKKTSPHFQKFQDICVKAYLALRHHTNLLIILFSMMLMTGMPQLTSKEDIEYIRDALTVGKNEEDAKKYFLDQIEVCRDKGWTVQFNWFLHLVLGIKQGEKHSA
Phosphatidylinositol 4,5-bisphosphate 3-kinase catalytic subunit beta isoform, sequence (P42338 whole entry, canonical isoform): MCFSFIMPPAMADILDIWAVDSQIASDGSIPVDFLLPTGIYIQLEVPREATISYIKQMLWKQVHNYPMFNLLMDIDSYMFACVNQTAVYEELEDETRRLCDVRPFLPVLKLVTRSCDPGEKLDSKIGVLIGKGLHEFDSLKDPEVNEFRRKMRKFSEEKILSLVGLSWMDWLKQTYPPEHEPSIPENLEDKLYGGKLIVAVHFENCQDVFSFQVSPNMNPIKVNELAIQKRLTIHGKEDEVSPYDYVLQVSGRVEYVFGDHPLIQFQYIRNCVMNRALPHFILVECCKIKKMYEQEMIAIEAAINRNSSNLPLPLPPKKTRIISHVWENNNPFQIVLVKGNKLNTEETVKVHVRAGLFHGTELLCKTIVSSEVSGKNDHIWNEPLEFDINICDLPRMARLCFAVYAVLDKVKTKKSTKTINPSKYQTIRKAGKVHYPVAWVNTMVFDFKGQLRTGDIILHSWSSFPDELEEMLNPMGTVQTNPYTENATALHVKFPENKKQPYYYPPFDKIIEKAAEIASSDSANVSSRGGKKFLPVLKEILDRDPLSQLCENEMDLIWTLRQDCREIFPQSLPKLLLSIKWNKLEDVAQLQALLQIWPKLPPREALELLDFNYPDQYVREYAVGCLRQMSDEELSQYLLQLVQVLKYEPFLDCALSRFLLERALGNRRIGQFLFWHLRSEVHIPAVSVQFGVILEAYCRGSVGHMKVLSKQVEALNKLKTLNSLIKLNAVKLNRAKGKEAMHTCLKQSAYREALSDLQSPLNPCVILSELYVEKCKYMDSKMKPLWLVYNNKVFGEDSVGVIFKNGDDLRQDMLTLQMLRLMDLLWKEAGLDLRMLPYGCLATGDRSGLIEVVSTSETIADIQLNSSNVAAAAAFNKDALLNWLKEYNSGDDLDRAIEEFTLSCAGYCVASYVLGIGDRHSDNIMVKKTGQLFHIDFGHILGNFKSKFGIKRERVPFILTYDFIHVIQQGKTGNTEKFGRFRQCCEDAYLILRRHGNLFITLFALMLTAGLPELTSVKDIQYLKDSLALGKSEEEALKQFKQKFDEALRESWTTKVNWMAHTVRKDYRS
Phosphatidylinositol 4,5-bisphosphate 3-kinase catalytic subunit alpha isoform, sequence (P42336 whole entry, canonical isoform): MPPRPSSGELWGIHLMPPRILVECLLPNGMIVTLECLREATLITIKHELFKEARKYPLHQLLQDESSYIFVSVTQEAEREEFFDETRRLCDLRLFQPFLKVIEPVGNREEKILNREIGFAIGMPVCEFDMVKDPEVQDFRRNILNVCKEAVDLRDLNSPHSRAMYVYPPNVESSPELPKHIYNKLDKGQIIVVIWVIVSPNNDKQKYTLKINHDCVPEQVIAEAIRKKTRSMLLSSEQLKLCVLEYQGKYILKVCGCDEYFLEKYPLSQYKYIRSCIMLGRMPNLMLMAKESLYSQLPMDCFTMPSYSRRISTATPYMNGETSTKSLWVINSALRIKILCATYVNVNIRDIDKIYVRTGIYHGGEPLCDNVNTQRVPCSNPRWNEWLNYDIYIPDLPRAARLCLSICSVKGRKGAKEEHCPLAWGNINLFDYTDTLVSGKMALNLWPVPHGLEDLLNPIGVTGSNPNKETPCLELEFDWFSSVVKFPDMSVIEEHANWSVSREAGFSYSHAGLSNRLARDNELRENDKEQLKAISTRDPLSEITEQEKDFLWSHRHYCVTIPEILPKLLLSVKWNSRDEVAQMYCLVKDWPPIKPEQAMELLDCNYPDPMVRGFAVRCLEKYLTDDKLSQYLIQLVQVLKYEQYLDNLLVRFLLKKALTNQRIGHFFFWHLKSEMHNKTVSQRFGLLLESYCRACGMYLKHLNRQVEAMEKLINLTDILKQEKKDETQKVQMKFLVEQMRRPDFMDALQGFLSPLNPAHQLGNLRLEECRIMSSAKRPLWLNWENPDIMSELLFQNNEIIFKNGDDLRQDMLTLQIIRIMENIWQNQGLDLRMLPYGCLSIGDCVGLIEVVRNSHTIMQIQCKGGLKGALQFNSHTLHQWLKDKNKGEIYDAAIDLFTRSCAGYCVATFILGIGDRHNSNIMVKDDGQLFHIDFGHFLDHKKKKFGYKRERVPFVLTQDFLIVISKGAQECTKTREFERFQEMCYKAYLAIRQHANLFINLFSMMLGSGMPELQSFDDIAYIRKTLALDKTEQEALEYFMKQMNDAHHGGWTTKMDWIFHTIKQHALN

Structure (SMILES)	pIC50 (Ramos [9])	inhibition [12] [%]	pIC50 (Raji [16])	pIC50 [18]	inhibition [21]	also measured
C=CC(=O)N1CCC[C@@H](n2nc(-c3ccc(Oc4ccccc4)cc3)c3c(N)ncnc32)C1 [IBRUTINIB]	5.24	–	–	–	–	Activity (Ramos [1]): 0.37%; Activity (Ramos [2]): 4.33%; viability at 5 µM (Ramos [3]): 91.8%; Activity (Ramos [4]): 65.18%; Activity (Ramos [5]): 4.26%; Activity (Ramos [6]): 2.71%; Activity (Raji [7]): inactive; Activity (Ramos [8]): 5.12%; Activity (Raji [10]): Active; Activity (Ramos [11]): 30.5%
C=CC(=O)Nc1cccc(-n2c(=O)ccc3oc4ccc(-c5cccnc5)cc4c32)c1	5.58	86.8	5.68	7.13	58.1%	pIC50 [13]: 5.55; Activity (Ramos [1]): 0.67%; Activity (Ramos [2]): 55.36%; pIC50 [14]: < 5.00; viability at 5 µM (Ramos [3]): 9.55%; Activity (Ramos [4]): 34.56%; Activity (Ramos [5]): 4.64%; Activity (Ramos [6]): 52.16%; Activity (Ramos [8]): 37.62%; inhibition [15]: Active; pIC50 [17]: 5.66; pIC50 [19]: 6.07; pIC50 [20]: 6.77; inhibition [22]: Active; Activity (Ramos [11]): 60.8%
CN(C)CC(=O)Nc1ccc(-n2c(=O)ccc3oc4ccc(-c5cccnc5)cc4c32)cc1	5.46	63.4	5.15	7.30	inactive	–
CN(C)CC(=O)Nc1ccc(-n2c(=O)ccc3oc4ccc(-c5ccc(O)cc5)cc4c32)cc1	–	51.7	5.74	6.82	inactive	–
CN(C)CC(=O)Nc1ccc(-n2c(=O)ccc3oc4ccc(C5CCN(C(=O)OC(C)(C)C)CC5)cc4c32)cc1	–	49.2	5.15	–	inactive	–
C=CC(=O)Nc1cccc(-n2c(=O)ccc3oc4ccc(-c5ccc(F)nc5)cc4c32)c1	5.73	–	5.66	–	34%	pIC50 [20]: 6.04
C=CC(=O)Nc1ccc(-n2c(=O)ccc3oc4ncc(-c5cccnc5)cc4c32)cc1	5.88	38.7	5.13	–	34.2%	pIC50 [20]: 6.00
COc1ccc(-c2cnc3oc4ccc(=O)n(-c5ccc(NC(=O)CN(C)C)cc5)c4c3c2)cn1	–	58.8	< 4.40	6.82	inactive	–
COc1ccc(-c2cnc3oc4ccc(=O)n(-c5ccc(NC(=O)CN6CCNCC6)cc5)c4c3c2)cn1	–	32	4.47	–	inactive	–
CN(C)CC(=O)Nc1ccc(-n2c(=O)ccc3oc4ccc(C5CCNCC5)cc4c32)cc1	–	33.1	5.62	–	inactive	–
C=CC(=O)Nc1ccc(-n2c(=O)ccc3oc4ccc(-c5ccc(F)nc5)cc4c32)cc1	5.78	32.1	5.14	–	31.7%	pIC50 [20]: 5.90
Cn1c(=O)n(-c2ccc(C(C)(C)C#N)cc2)c2c3cc(-c4cnc5ccccc5c4)ccc3ncc21 [DACTOLISIB]	8.17	–	6.66	–	–	Activity (Ramos [1]): 0.64%; Activity (Ramos [2]): 58.92%; viability at 5 µM (Ramos [3]): 5.78%; Activity (Ramos [4]): 35.34%; Activity (Ramos [5]): 5%; Activity (Ramos [6]): 40.03%; inhibition [23]: Active; Activity (Ramos [8]): 53.54%; inhibition [24]: Active; Activity (Ramos [11]): 59.66%
CN(C)CC(=O)Nc1ccc(-n2c(=O)ccc3oc4ccc(-c5cccc6[nH]ccc56)cc4c32)cc1	–	47.2	4.73	–	inactive	–
COc1ccc(-c2cnc3oc4ccc(=O)n(-c5ccc(NC(=O)CN6CCCCC6)cc5)c4c3c2)cn1	–	55	< 4.40	6.90	inactive	–
C=CC(=O)Nc1cccc(-n2c(=O)ccc3oc4ccc(-c5ccc(OC)nc5)cc4c32)c1	5.89	67.3	5.62	7.10	11.3%	–
